Compounds with a hit are over-represented: about 2.3% of the library has one in this group of screens.
OXTR potentiate – human OXTR potentiation; P30559; CHO-OTR cells, Fluo-8 calcium fluorescence, potentiator mode; 0% = oxytocin EC15, 100% = EC100; activation, % at 3 µM; actives 0.061% (n = 320,000);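 active = activation above that plate's cutoff, the mean activation of tested compounds plus 3 SD, cut at about 6.6% in these data, passing the limit was not always enough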
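System: human OTR in CHO cells / Also added: sub-maximal oxytocin, roughly EC15 / Control set: EC15 oxytocin low, 75 nM oxytocin high / Schedule: 6 min compound pre-incubation at room temperature, 100 s kinetic read / Compound: single-point 3.0 µM / Replication: singlicate / Technique: Fluo-8 calcium dye fluorescence / Read-out basis: % activation of max/min ratio relative to oxytocin controls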
V1aR counter – activates human V1a receptor in oxytocin agonist counter-screen. CHO-V1R cells, Fluo-8 calcium fluorescence, agonist mode; 0% DMSO, 100% 3 nM vasopressin. P37288. actives 0.25% (n = 320,000). AID 2797. activation, % at 3 µM;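 active = activation above the mean activation of all tested compounds plus 3 SD, per screening run, cut at about 20% in these data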;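 note: signal is peak over basal fluorescence ratio across a 100 second FLIPR read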
Target sequence (P37288 whole entry, looked up): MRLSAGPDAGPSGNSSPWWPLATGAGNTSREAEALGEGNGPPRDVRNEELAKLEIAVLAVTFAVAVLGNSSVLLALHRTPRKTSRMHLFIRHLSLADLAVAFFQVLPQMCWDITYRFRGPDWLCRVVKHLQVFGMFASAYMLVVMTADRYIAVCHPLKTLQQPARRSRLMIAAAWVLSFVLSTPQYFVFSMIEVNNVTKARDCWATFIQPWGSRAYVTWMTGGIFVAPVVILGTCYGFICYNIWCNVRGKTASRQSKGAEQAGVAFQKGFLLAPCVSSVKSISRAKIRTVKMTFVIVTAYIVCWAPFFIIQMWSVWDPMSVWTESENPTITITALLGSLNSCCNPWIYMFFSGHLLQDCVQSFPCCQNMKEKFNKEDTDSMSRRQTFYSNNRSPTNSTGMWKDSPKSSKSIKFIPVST
OXTR agonist – activates the human oxytocin receptor | CHO-OTR cells, Fluo-8 calcium fluorescence; normalized: DMSO 0%, oxytocin 100% | activation, % at 3 µM | actives 0.32% (n = 320,000);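 active = activation above the mean of all tested compounds plus 3 SD, cutoff set per screening run, cut at about 20% in these data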;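 note: peak over basal fluorescence ratio from a 100 s FLIPR kinetic read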
TAAR1 ag – agonists of human TAAR1 | Q96RJ0 | CHO RD-HGA16 TAAR1, Fluo-8 calcium fluorescence; vehicle wells 0%, saturating PEA agonist 100% | activation, % at 3 µM | actives 0.99% (n = 360,000) | AID 624467;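 active = activation above the mean activation of all test compounds in the run plus 3 SD, cut at about 38% in these data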
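System: CHO-derived RD-HGA16 cells with stable Gα16 and human TAAR1 / Times: 17-24 h plating, Fluo-8 75 min 37 °C, 30 min RT / Technique: calcium-sensitive Fluo-8 signal, excitation 470-495, emission 515-575 nm / Measure: % activation relative to PEA EC100 response / Benchmarks: DMSO and PEA EC100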
TAAR1 antag – antagonists of human TAAR1 | CHO RD-HGA16 TAAR1, Fluo-8 calcium fluorescence, antagonist | inhibition, % at 3 µM | actives 1.5% (n = 360,000);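 active = inhibition above a per-plate cutoff, the mean inhibition of test compounds on that plate plus 3 SD, cut at about 49% in these data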
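Material: CHO RD-HGA16 cells bearing hTAAR1; compound dosing: one-point dosing, 3 µM nominal final; schedule: dye loading 75 min at 37 °C, then 30 min room temperature; measured by: calcium fluorescence with Fluo-8; control set: vehicle and agonist controls; replication: n of 1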
TAAR1 nonsel count – counter-screen for TAAR1 antagonists: nonselective antagonists | shares compounds with TAAR1 antag | counterscreen cell line, calcium fluorescence, antagonist mode | inhibition, % at 3 µM | actives 77% (n = 2,400) | AID 651780; in the data active = inhibition above about 22%;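 note: CHO-Ga16 host cells stimulated with ATP at an EC80 level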
TAAR1 ant conf – confirmation of human TAAR1 antagonists | AID 651785 | actives 40% (n = 2,400) | shares compounds with TAAR1 antag | inhibition, % at 3 µM | TAAR1-expressing cells, fluorescence antagonist read-out; in the data active = inhibition above about 49%;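 note: CHO-Ga16 host cells challenged with agonist PEA near its EC80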
Ga16 ag counter – counter-screen for TAAR1 antagonists: nonselective Ga16 agonists; shares compounds with TAAR1 antag; Ga16-expressing cells, calcium fluorescence, agonist counterscreen; activation, % at 3 µM; actives 18% (n = 2,400); AID 651953; in the data active = activation above about 12%
TAAR1 ag count – activates human TAAR1 in antagonist counter-screen; shares compounds with TAAR1 antag; hTAAR1 cell line, fluorescence activation, agonist mode; activation, % at 3 µM; actives 2% (n = 2,400); AID 651955; in the data active = activation above about 37%;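 note: CHO cells stably expressing TAAR1 with calcium dye readout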
Numbers stand for hits; 0 = inactive; - = no result shown.

SMILES	OXTR potentiate	V1aR counter	OXTR agonist	TAAR1 ag	TAAR1 antag	TAAR1 nonsel count	TAAR1 ant conf	Ga16 ag counter	TAAR1 ag count
COc1ccc(C(=O)NC(=S)NNC(=O)c2ccc(NC(=O)C(C)C)cc2)cc1	0	0	0	0	0	-	-	-	-
CN(C)c1ccc(C(C(=O)NCC2CCCO2)N(Cc2ccccc2)C(=O)c2snc(C(N)=O)c2N)cc1 (stereo unspecified)	0	0	0	0	65	33	57	13	0
COc1ccccc1/C=C/C(=O)NC(=S)NC(C)C	0	0	0	0	59	0	0	0	0
COc1ccc(CNC(=O)CNC(=O)c2cccs2)c(OC)c1	0	0	0	0	0	-	-	-	-
CCn1c(SCC(=O)N2CCc3ccccc32)nnc1-c1c[nH]c2ccccc12	0	0	0	0	55	0	0	0	0
COCCN1C[C@@H](CO)O[C@@H](n2cnc3c(NCc4cc(OC)c(OC)c(OC)c4)ncnc32)C1	-	-	-	0	0	-	-	-	-
O=C(Nc1cccc(NC(=O)c2cncc(Br)c2)c1)c1cncc(Br)c1	0	0	0	0	67	29	52	17	0
NS(=O)(=O)c1ccc(CCNC(=O)c2ccc3c(c2)N(Cc2ccccc2)CCS3)cc1	0	0	0	0	82.6	38.8	61.8	0	0
CCc1nc2ccccc2c(C(=O)OCCN2C(=O)c3ccccc3C2=O)c1C	0	0	0	0	66	26	0	0	0
O=C(COc1cccc2cccnc12)N/N=C/c1cccn1-c1ccc(F)cc1	0	0	0	0	53	25	0	0	0
CCOc1cc(/C=C/C(=O)NCCc2ccc(S(N)(=O)=O)cc2)ccc1OCC(C)C	0	0	0	0	76	25	0	0	0
O=C(N/N=C/c1cccc(Oc2ccccc2)c1)c1cccc(O)c1	-	-	-	0	0	-	-	-	-
CCOC(=O)C1=C(COC(=O)Cc2ccc(Br)cc2)NC(=O)NC1C (stereo unspecified)	0	0	0	0	69	25	0	0	0
C[C@H]1[C@@H](c2ccccc2)Oc2ccc(Cl)cc2S(=O)(=O)N1Cc1ccc(F)cc1F	-	-	-	0	0	-	-	-	-
O=C1C=CN(C2OC(CO)C(O)C2O)C(=O)C1 (stereo unspecified)	-	-	-	0	0	-	-	-	-
O=C(CN1CCN(S(=O)(=O)c2ccc(F)cc2)CC1)NCC1(N2CCOCC2)CCCCC1	0	0	0	0	0	-	-	-	-
COc1ccc(C(=O)N2N=C(c3ccc(NS(C)(=O)=O)cc3)CC2c2cccs2)cc1 (stereo unspecified)	0	0	0	0	59	30	0	0	0
CN(C(=O)c1cccc(NC(=O)c2ccccc2)c1)C1CCCCC1	0	0	0	0	0	-	-	-	-
c1ccc(-c2c(-c3ccccc3)n(Cc3ccco3)c3ncnc(NCCCn4ccnc4)c23)cc1	0	0	0	0	61	25	0	22	40
CCc1ccc(CNC(=O)c2cc3c(C)nc4ccccc4c3o2)cc1	0	0	0	0	0	-	-	-	-
COc1ccc(C2=NOC(Cn3nc(C(=O)NCc4ccc(OC(F)(F)F)cc4)cc3-c3ccccc3)C2)cc1 (stereo unspecified)	0	0	0	0	0	-	-	-	-
COC(=O)N1C[C@H](OCc2cn(-c3ccc(OC)cc3)nn2)[C@H]2C[C@@H]1c1ccccc1O2	-	-	-	0	0	-	-	-	-
CCOc1ccc(-n2c(O)cc(=O)[nH]c2=O)cc1	0	0	0	0	0	-	-	-	-
O=C(Cc1ccccc1)NNC(=O)Nc1cccc(Cl)c1	0	0	0	0	0	-	-	-	-
O=C(O)c1ccc(N/N=C/c2ccc(OC(=O)c3cccc(Cl)c3)cc2)cc1	0	0	0	0	84	48	60	0	0
SMILES	OXTR potentiate	V1aR counter	OXTR agonist	TAAR1 ag	TAAR1 antag	TAAR1 nonsel count	TAAR1 ant conf	Ga16 ag counter	TAAR1 ag count
CC(=O)c1cccc(OCC(=O)Nc2ccccc2N2CCOCC2)c1	0	0	0	0	51	0	0	0	0
COc1ccc(N2CC(C(=O)Nc3nnc(SCC(=O)N4CCOCC4)s3)CC2=O)cc1 (stereo unspecified)	0	0	0	0	0	-	-	-	-
O=C1c2ccccc2C(c2nnnn2Cc2ccccc2)N1CCc1ccc(O)cc1 (stereo unspecified)	-	-	-	0	67	28	53	0	0
CCCCNCc1cc2ccccc2o1	0	0	0	0	103.5	0	0	0	0
Cc1cccc(C(=O)NN2C(=O)C3C(c4ccccc4)C=CC(c4ccccc4)C3C2=O)c1 (stereo unspecified)	0	0	0	0	92	54	60	14	0
NS(=O)(=O)c1ccc(CNC(=O)c2cc(-c3ccccc3)nc3ccccc23)cc1	0	0	0	0	64.8	32.4	0	0	0
COc1ccc(-c2csc(NC(=O)Cc3ccccc3F)n2)cc1OC	0	0	0	0	0	-	-	-	-
Cc1ccc(Sc2ncccc2C(=O)NCc2cc([N+](=O)[O-])ccc2O)cc1C	-	-	-	0	60.4	28.9	0	0	0
Cc1ccc(-n2c(-c3cnccn3)n[nH]c2=S)c(Br)c1	0	0	0	0	104	0	0	0	0
COc1ccc(C(=O)NCCc2c[nH]c3ccccc23)cc1[N+](=O)[O-]	0	0	0	0	63	27	0	0	0
CC(=O)Nc1cc(-c2ccc(N(C)C)cc2)cn2c(-c3ccc(F)c(Cl)c3)cnc12	-	-	-	0	0	-	-	-	-
Cc1cc(C(=O)C(C)OC(=O)c2cnccn2)c(C)n1-c1ccccc1 (stereo unspecified)	0	0	0	0	0	-	-	-	-
Cc1ccc(C2=NN(S(=O)(=O)c3ccccc3)C(c3ccccc3O)C2)cc1 (stereo unspecified)	-	-	-	0	0	-	-	-	-
CC(=O)N1CCN(c2ccc(NC(=O)c3ccc(Cl)cc3)cc2)CC1	0	0	0	0	0	-	-	-	-
CC(C)(C)c1ccc(NNC(=O)C2CCC2)cc1	0	0	0	0	0	-	-	-	-
CCOc1ccc(/C=C2\SC(=O)N(CCNC(=O)C3COc4ccccc4O3)C2=O)cc1OC (stereo unspecified)	0	0	0	0	78	35	0	0	0
Cc1ccccc1C(=O)N1CCN(c2ccc(NC(=O)c3ccco3)cc2Cl)CC1	0	0	0	0	52	23	0	0	0
CC(C)[C@H](NC(=O)c1ccccc1)C(=O)OCc1nc2scc(-c3ccccc3)c2c(=O)[nH]1	0	0	0	0	73	36	55	0	0
